In brackets after ≈: the same amount, converted by molar mass.
Tests used:
[1] = tested on: Shigella flexneri; assay: Antimicrobial activity against Shigella flexneri MTCC 1457 at 1 mg/disc after 24 hrs by disc diffusion assay; type: functional
In short: (§1)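 Disc diffusion on Mueller Hinton agar. Inoculum was grown in MHB for 24 h at 37 °C, swabbed onto the plates and dried for 10 min. Discs with 1 mg compound were left 30 min at room temperature for diffusion, then incubated at 37 °C for 24 h. Inhibition zone was read in mm; run twice. Solvent was the negative control, streptomycin the positive control.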

[2] = tested on: Salmonella typhimurium; assay: Antimicrobial activity against Salmonella typhimurium MTCC 1251 at 1 mg/disc after 24 hrs by disc diffusion assay; type: functional, Salmonella enterica subsp. enterica serovar Typhimurium; in short: as §1
[3] = tested on: Klebsiella aerogenes; assay: Antimicrobial activity against Enterobacter aerogenes MTCC 111 after 24 hrs by two fold dilution method; type: functional; conditions: MTCC 111, 24 h
In short: (§2)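 Broth two-fold serial dilution in 96-well plates from 1000 to 7.81 µg/mL, compound in DMSO (2%). Inoculum was grown in MHB for 24 h at 37 °C; plates were incubated 24 h at 37 °C. 5 µL of broth was spotted onto MHA; MIC was the lowest concentration with no visible growth on agar. Streptomycin was the positive control.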

[4] = tested on: Staphylococcus aureus; assay: Bactericidal activity against methicillin-resistant Staphylococcus aureus MTCC 96 after 24 hrs by two fold dilution method; type: functional; conditions: MTCC 96, 24 h
In short: (§3)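 Tubes held 5 mL MHB with two-fold dilutions from 1000 to 7.81 µg/mL and were inoculated with 5 × 10^5 to 1 × 10^6 cells in 0.1 mL MHB, incubated without shaking. Turbidity was checked at 20 h, tubes vortexed and re-incubated 4 h.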

[5] = tested on: Malassezia pachydermatis; assay: Fungicidal activity against Malassezia pachydermatis after 48 to 72 hrs by two fold dilution method; type: functional
[6] = tested on: Klebsiella pneumoniae; assay: Antimicrobial activity against Klebsiella pneumoniae MTCC 109 after 24 hrs by two fold dilution method; type: functional; conditions: MTCC 109, 24 h; in short: as §2
[7] = tested on: Salmonella enterica subsp. enterica serovar Paratyphi B; assay: Antimicrobial activity against Salmonella paratyphi B after 24 hrs by two fold dilution method; type: functional; in short: as §2
[8] = tested on: Staphylococcus aureus; assay: Antimicrobial activity against methicillin-resistant Staphylococcus aureus MTCC 96 after 24 hrs by two fold dilution method; type: functional; conditions: MTCC 96, 24 h; in short: as §2
[9] = tested on: Salmonella enterica subsp. enterica serovar Paratyphi B; assay: Antimicrobial activity against Salmonella paratyphi B at 1 mg/disc after 24 hrs by disc diffusion assay; type: functional; in short: as §1
[10] = tested on: Staphylococcus aureus; assay: Antimicrobial activity against Staphylococcus aureus MTCC 96 after 24 hrs by two fold dilution method; type: functional; conditions: MTCC 96, 24 h; in short: as §2
[11] = tested on: Salmonella typhimurium; assay: Antimicrobial activity against Salmonella typhimurium MTCC 1251 after 24 hrs by two fold dilution method; type: functional, Salmonella enterica subsp. enterica serovar Typhimurium; conditions: Salmonella enterica, MTCC 1251, 24 h; in short: as §2
[12] = tested on: Klebsiella aerogenes; assay: Bactericidal activity against Enterobacter aerogenes MTCC 111 after 24 hrs by two fold dilution method; type: functional; conditions: MTCC 111, 24 h; in short: as §3
[13] = tested on: Micrococcus luteus; assay: Bactericidal activity against Micrococcus luteus MTCC 106 after 24 hrs by two fold dilution method; type: functional; conditions: MTCC 106, 24 h; in short: as §3
[14] = tested on: Klebsiella pneumoniae; assay: Bactericidal activity against Klebsiella pneumoniae MTCC 109 after 24 hrs by two fold dilution method; type: functional; conditions: MTCC 109, 24 h; in short: as §3
[15] = tested on: Candida albicans; assay: Antimicrobial activity against Candida albicans MTCC 227 at 1 mg/disc after 24 hrs by disc diffusion assay; type: functional
[16] = tested on: Candida albicans; assay: Fungicidal activity against Candida albicans MTCC 227 after 48 to 72 hrs by two fold dilution method; type: functional
[17] = tested on: Pseudomonas aeruginosa; assay: Antimicrobial activity against Pseudomonas aeruginosa MTCC 741 after 24 hrs by two fold dilution method; type: functional; conditions: MTCC 741, 24 h; in short: as §2
[18] = tested on: Malassezia pachydermatis; assay: Antimicrobial activity against Malassezia pachydermatis after 48 to 72 hrs by two fold dilution method; type: functional
In short: (§4)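 Yeast was grown in Sabouraud dextrose broth at 28 °C for 48 h and tested per CLSI reference methods. Two-fold serial dilutions from 1000 to 7.81 µg/mL, compound in DMSO (2%), in 96-well plates, incubated 48–72 h at 28 °C. MIC was the lowest concentration with no visible fungal growth. Ketoconazole was the positive control.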

[19] = tested on: Staphylococcus aureus; assay: Bactericidal activity against Staphylococcus aureus MTCC 96 after 24 hrs by two fold dilution method; type: functional; conditions: MTCC 96, 24 h; in short: as §3
[20] = tested on: Malassezia pachydermatis; assay: Antimicrobial activity against Malassezia pachydermatis at 1 mg/disc after 24 hrs by disc diffusion assay; type: functional
[21] = tested on: Klebsiella aerogenes; assay: Antimicrobial activity against Enterobacter aerogenes MTCC 111 at 1 mg/disc after 24 hrs by disc diffusion assay; type: functional; in short: as §1
[22] = tested on: Salmonella typhimurium; assay: Bactericidal activity against Salmonella typhimurium MTCC 1251 after 24 hrs by two fold dilution method; type: functional, Salmonella enterica subsp. enterica serovar Typhimurium; conditions: Salmonella enterica, MTCC 1251, 24 h; in short: as §3
[23] = tested on: Proteus vulgaris; assay: Bactericidal activity against Proteus vulgaris MTCC 1771 after 24 hrs by two fold dilution method; type: functional; conditions: MTCC 1771, 24 h; in short: as §3
[24] = tested on: Shigella flexneri; assay: Antimicrobial activity against Shigella flexneri MTCC 1457 after 24 hrs by two fold dilution method; type: functional; conditions: MTCC 1457, 24 h; in short: as §2
[25] = tested on: Staphylococcus aureus; assay: Antimicrobial activity against […] Staphylococcus aureus MTCC 96 at 1 mg/disc after 24 hrs by disc diffusion assay; type: functional; in short: as §1
[26] = tested on: Micrococcus luteus; assay: Antimicrobial activity against Micrococcus luteus MTCC 106 after 24 hrs by two fold dilution method; type: functional; conditions: MTCC 106, 24 h; in short: as §2
[27] = tested on: Candida albicans; assay: Antimicrobial activity against Candida albicans MTCC 227 after 48 to 72 hrs by two fold dilution method; type: functional; in short: as §4
[28] = tested on: Shigella flexneri; assay: Bactericidal activity against Shigella flexneri MTCC 1457 after 24 hrs by two fold dilution method; type: functional; conditions: MTCC 1457, 24 h; in short: as §3
[29] = tested on: Klebsiella pneumoniae; assay: Antimicrobial activity against Klebsiella pneumoniae MTCC 109 at 1 mg/disc after 24 hrs by disc diffusion assay; type: functional; in short: as §1
[30] = tested on: Proteus vulgaris; assay: Antimicrobial activity against Proteus vulgaris MTCC 1771 at 1 mg/disc after 24 hrs by disc diffusion assay; type: functional; in short: as §1
[31] = tested on: Micrococcus luteus; assay: Antimicrobial activity against Micrococcus luteus MTCC 106 at 1 mg/disc after 24 hrs by disc diffusion assay; type: functional; in short: as §1
[32] = tested on: Pseudomonas aeruginosa; assay: Antimicrobial activity against Pseudomonas aeruginosa MTCC 741 at 1 mg/disc after 24 hrs by disc diffusion assay; type: functional; in short: as §1
[33] = tested on: Staphylococcus aureus; assay: Antimicrobial activity against Staphylococcus aureus MTCC 96 at 1 mg/disc after 24 hrs by disc diffusion assay; type: functional; in short: as §1
[34] = tested on: Salmonella enterica subsp. enterica serovar Paratyphi B; assay: Bactericidal activity against Salmonella paratyphi B after 24 hrs by two fold dilution method; type: functional; in short: as §3
[35] = tested on: Bacillus subtilis; assay: Antimicrobial activity against Bacillus subtilis MTCC 441 after 24 hrs by two fold dilution method; type: functional; conditions: MTCC 441, 24 h; in short: as §2
[36] = tested on: Proteus vulgaris; assay: Antimicrobial activity against Proteus vulgaris MTCC 1771 after 24 hrs by two fold dilution method; type: functional; conditions: MTCC 1771, 24 h; in short: as §2
[37] = tested on: Bacillus subtilis; assay: Antimicrobial activity against Bacillus subtilis MTCC 441 at 1 mg/disc after 24 hrs by disc diffusion assay; type: functional; in short: as §1
[38] = tested on: Pseudomonas aeruginosa; assay: Bactericidal activity against Pseudomonas aeruginosa MTCC 741 after 24 hrs by two fold dilution method; type: functional; conditions: MTCC 741, 24 h; in short: as §3
[39] = tested on: Bacillus subtilis; assay: Bactericidal activity against Bacillus subtilis MTCC 441 after 24 hrs by two fold dilution method; type: functional; conditions: MTCC 441, 24 h; in short: as §3

Compound	inhibition zone (IZ) [1] [mm]	inhibition zone (IZ) [2] [mm]	MIC [3] [µg/mL]	MBC [4] [µg/mL]	MFC [5] [µg/mL]	MIC [6] [µg/mL]	MIC [7] [µg/mL]	MIC [8] [µg/mL]	inhibition zone (IZ) [9] [mm]	MIC [10] [µg/mL]	MIC [11] [µg/mL]	MBC [12] [µg/mL]	MBC [13] [µg/mL]	MBC [14] [µg/mL]	inhibition zone (IZ) [15] [mm]	MFC [16] [µg/mL]	MIC [17] [µg/mL]	MIC [18] [µg/mL]	inhibition zone (IZ) [20] [mm]	MIC [27] [µg/mL]	other results
CC(C)C[C@@H](C)N[C@@H](C)[C@H](O)c1ccccc1.Cl	15	14	125	125	62.5	62.5	125	62.5	13	62.5	125	125	62.5	62.5	17	62.5	62.5	62.5	16	62.5	MBC [19]: 125 µg/mL; inhibition zone (IZ) [21]: 14 mm; MBC [22]: 250 µg/mL; MBC [23]: 250 µg/mL; MIC [24]: 125 µg/mL; inhibition zone (IZ) [25]: 16 mm; MIC [26]: 62.5 µg/mL; MBC [28]: 250 µg/mL; inhibition zone (IZ) [29]: 16 mm; inhibition zone (IZ) [30]: 15 mm; inhibition zone (IZ) [31]: 16 mm; inhibition zone (IZ) [32]: 17 mm; inhibition zone (IZ) [33]: 17 mm; MBC [34]: 250 µg/mL; MIC [35]: 125 µg/mL; MIC [36]: 125 µg/mL; inhibition zone (IZ) [37]: 15 mm; MBC [38]: 125 µg/mL; MBC [39]: 250 µg/mL
CC[C@H](N[C@H](C)[C@@H](O)c1ccccc1)c1ccccc1.Cl	20	19	31.2	31.2	31.2	31.2	62.5	31.2	20	15.6	62.5	31.2	31.2	62.5	20	31.2	62.5	31.2	22	31.2	MBC [19]: 31.2 µg/mL; inhibition zone (IZ) [21]: 20 mm; MBC [22]: 62.5 µg/mL; MBC [23]: 62.5 µg/mL; MIC [24]: 31.2 µg/mL; inhibition zone (IZ) [25]: 22 mm; MIC [26]: 31.2 µg/mL; MBC [28]: 62.5 µg/mL; inhibition zone (IZ) [29]: 24 mm; inhibition zone (IZ) [30]: 20 mm; inhibition zone (IZ) [31]: 23 mm; inhibition zone (IZ) [32]: 16 mm; inhibition zone (IZ) [33]: 24 mm; MBC [34]: 62.5 µg/mL; MIC [35]: 31.2 µg/mL; MIC [36]: 31.2 µg/mL; inhibition zone (IZ) [37]: 22 mm; MBC [38]: 125 µg/mL; MBC [39]: 62.5 µg/mL
CC(=O)N1CCN(c2ccc(OCC3COC(Cn4ccnc4)(c4ccc(Cl)cc4Cl)O3)cc2)CC1 (configuration not stated) [KETOCONAZOLE]	–	–	–	–	–	–	–	–	–	–	–	–	–	–	28	–	–	25 (≈ 47 µM)	26	25 (≈ 47 µM)	–
